Source: PubChem BioAssay
Calls of active or inactive are those of the source.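 How the source made its calls, unless noted: active means viability at or below 10% of carrier control in both of two separate runs; inconclusive means viability at or below 10% in only one of the two runs; inactive means the rest.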

Legend:
[1] = Her2 expression decrease, cell viability multiplex – SKBR3 breast tumor cells, AlphaScreen, ATP viability, primary screen (AID 461;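 active means Her2 level under about 52% in both replicate screens, with viability over 70% of control, limit read from the data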;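 on Her2 level: lower value means less Her2 protein in the cells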;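 on viability: percent of carrier control wells set as 100% viability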); conditions: SKBR3 Her2 protein level, 18-24 h, measured here: SKBR3 viability, ATP luminescence, at 10 µM
[2] = molecular target: Receptor tyrosine-protein kinase erbB-2 (Homo sapiens) (UniProt P04626); assay: as above; conditions: 18-24 h, at 10 µM, stronger effect = lower value
[3] = reduced viability of SK-BR-3 breast cancer cells – cell-based, 24 h, human, pilot screen (AID 572); conditions: SK-BR-3 viability, CellTiter-Glo luminescence, at 10 µM, stronger effect = lower value;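 further: compound exposure lasted between 18 and 24 h rather than exactly 24 h; 100% = carrier-treated control wells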
[4] = HUVEC growth inhibition – cell-based, human, primary screen (AID 575;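 active means viability at or below 30% in both replicate assays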;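 further: 100% = median of untreated cell wells with 0.1% DMSO on each plate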); conditions: HUVEC proliferation, CellTiter-Glo luminescence, 72 h; at 10 µM; stronger effect = lower value
In short: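 Test system – primary HUVEC, no more than 12 passages · Dosing – one dose, 10 µM final, 0.1% DMSO · Times – 72 h treatment at 37 °C · Measured by – ATP-based CellTiter-Glo luminescent read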

[5] = H69AR cell proliferation blockers – human, duplicate replicates, primary screen (AID 580;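 active means viability at or under a set limit in both replicates, limit being median viability minus 3 SD, cut at about 48% in these data, passing the limit was not always enough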;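 further: 100% = mean luminescence of untreated wells and 0% = no signal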); conditions: H69AR lung tumor cells viability, ATP luminescence, 72 h; at 10 µM; stronger effect = lower value
[6] = MRP1 drug-resistance reversers in H69AR cells – cell-based, doxorubicin co-treatment, pilot screen (AID 601;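 active means viability loss from added drug above about 55%, and viability with drug at most 40%, in both replicates, limit read from the data, passing the limit was not always enough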); conditions: CellTiter-Glo, 72 h, at 10 µM; for differential viability (reversal): stronger effect = higher value
[7] = yeast transport mutant growth inhibition pilot in 384-well plates, post-Golgi transport modulator project (AID 636; in the data active means inhibition above about 31%); conditions: absorbance 615 nm, about 18 h, stronger effect = higher value
[8] = growth suppression of yeast trafficking mutant, preliminary HTS, modulators of trafficking downstream of Golgi apparatus project, 1536-format plate, OD 615 nm (AID 637; in the data active means inhibition above about 30%); conditions: yeast transport mutant growth, absorbance 615 nm, 18 h; stronger effect = higher value
[9] = H69AR cells + 2 uM doxorubicin, measured here: viability with 2 uM doxorubicin, stronger effect = lower value
[10] = H69AR cells, compound alone cytotoxicity

Receptor tyrosine-protein kinase erbB-2 (Homo sapiens), sequence (P04626 whole entry, looked up): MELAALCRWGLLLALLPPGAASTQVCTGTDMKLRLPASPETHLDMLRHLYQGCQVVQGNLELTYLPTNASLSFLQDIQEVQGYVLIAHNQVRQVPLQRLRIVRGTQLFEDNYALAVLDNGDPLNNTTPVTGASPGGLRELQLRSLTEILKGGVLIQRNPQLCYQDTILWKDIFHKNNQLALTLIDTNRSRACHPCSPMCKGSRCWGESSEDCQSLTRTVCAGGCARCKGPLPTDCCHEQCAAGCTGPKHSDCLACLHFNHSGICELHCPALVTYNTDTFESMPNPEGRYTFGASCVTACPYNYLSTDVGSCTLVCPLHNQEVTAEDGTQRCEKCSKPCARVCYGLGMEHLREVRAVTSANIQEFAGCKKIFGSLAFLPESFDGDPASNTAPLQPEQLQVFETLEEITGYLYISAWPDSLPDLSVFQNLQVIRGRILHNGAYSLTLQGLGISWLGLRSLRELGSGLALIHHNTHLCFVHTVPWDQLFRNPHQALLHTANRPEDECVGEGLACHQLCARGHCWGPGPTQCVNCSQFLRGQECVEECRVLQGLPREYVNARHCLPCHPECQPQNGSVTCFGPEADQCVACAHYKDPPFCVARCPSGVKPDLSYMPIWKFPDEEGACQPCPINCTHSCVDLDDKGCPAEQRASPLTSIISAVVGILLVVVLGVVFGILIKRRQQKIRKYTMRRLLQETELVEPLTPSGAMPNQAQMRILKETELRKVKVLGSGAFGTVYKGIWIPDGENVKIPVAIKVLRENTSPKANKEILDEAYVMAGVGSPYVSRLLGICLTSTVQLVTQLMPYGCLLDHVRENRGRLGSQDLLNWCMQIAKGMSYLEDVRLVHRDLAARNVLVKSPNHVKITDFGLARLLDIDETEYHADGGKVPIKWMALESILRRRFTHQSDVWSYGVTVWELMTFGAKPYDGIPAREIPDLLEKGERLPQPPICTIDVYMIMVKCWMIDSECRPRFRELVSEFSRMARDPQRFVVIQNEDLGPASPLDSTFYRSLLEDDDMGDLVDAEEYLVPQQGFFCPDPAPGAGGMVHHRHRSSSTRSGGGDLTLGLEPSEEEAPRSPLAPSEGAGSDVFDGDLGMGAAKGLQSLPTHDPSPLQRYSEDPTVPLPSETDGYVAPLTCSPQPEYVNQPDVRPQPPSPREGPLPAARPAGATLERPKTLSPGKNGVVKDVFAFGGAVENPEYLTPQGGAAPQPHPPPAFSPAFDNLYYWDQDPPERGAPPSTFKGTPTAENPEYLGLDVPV

| Compound | viability [1] [%] | Her2 level [2] | viability [3] | viability [4] | viability [5] | differential viability (reversal) ([6]; H69AR cells + 2 uM doxorubicin) | viability [6, 9] [%] | viability [6, 10] [%] | inhibition [7] | inhibition [8] |
| --- | --- | --- | --- | --- | --- | --- | --- | --- | --- | --- |
| Cc1cc(Br)ccc1NC(=O)CCN1C(=O)c2ccncc2C1=O | 104 | 113% (inactive) | 104% (inactive) | 86.1% (inactive) | 95.6% (inactive) | 3.85% (inactive) | 91.7 | 95.6 | -3.78% (inactive) | -9.18% (inactive) |
| CCOC(=O)N1CCN(S(=O)(=O)c2cc(Cl)c(OC)cc2Cl)CC1 | 85 | 102% (inactive) | 85% (inactive) | 108% (inactive) | 91.1% (inactive) | -0.21% (inactive) | 91.3 | 91.1 | -2.24% (inactive) | -4.92% (inactive) |
| Cn1c(SCC(=O)N2CCOCC2)nnc1-c1cccc(NC(=O)c2ccccc2F)c1 | 102 | 82.5% (inactive) | 102% (inactive) | 94% (inactive) | 91.5% (inactive) | 11.4% (inactive) | 80.1 | 91.5 | -0.92% (inactive) | 3.06% (inactive) |
| CCC(C)OC(=O)n1ccc(C(=O)Nc2nccs2)n1 (stereo not given) | 106 | 84% (inactive) | 106% (inactive) | 91.4% (inactive) | 91.4% (inactive) | -4.24% (inactive) | 95.6 | 91.4 | 0.53% (inactive) | -4.19% (inactive) |
| CCn1c(=O)cc(SCC(=O)NCC2CCCO2)c2ccccc21 (stereo not given) | 89 | 87% (inactive) | 89% (inactive) | 88.7% (inactive) | 87% (inactive) | 8.63% (inactive) | 78.4 | 87 | -3.03% (inactive) | -7.27% (inactive) |
| CCOC(=O)c1ccc(NC(=O)CCc2c(C)nc3ncnn3c2C)cc1 | 88 | 95.5% (inactive) | 88% (inactive) | 107% (inactive) | 92.7% (inactive) | -9.71% (inactive) | 102 | 92.7 | 1.37% (inactive) | -5.56% (inactive) |
| CCc1cccc2c(=O)c(C(=O)N3CCCCCC3)c[nH]c12 | 104 | 102% (inactive) | 104% (inactive) | 98.4% (inactive) | 97.5% (inactive) | 1.41% (inactive) | 96.1 | 97.5 | -2% (inactive) | -6.94% (inactive) |
| CCC(NC(=O)Nc1cc(OC)c(OC)c(OC)c1)(C(F)(F)F)C(F)(F)F | 112 | 83.5% (inactive) | 112% (inactive) | 105% (inactive) | 93% (inactive) | -7.81% (inactive) | 101 | 93 | -4.47% (inactive) | 11% (inactive) |
| COc1ccc2cc(CN(Cc3ccco3)C(c3nnnn3C3CCCCC3)C(C)C)c(=O)[nH]c2c1 (stereo not given) | 100 | 83% (inactive) | 100% (inactive) | 47.1% (inactive) | 33.1% (active) | 7.31% (inactive) | 25.8 | 33.1 | -0.54% (inactive) | -4.59% (inactive) |
| O=C(CSc1ncnc2c1oc1ccccc12)Nc1ccccc1F | 96.5 | 101% (inactive) | 96.5% (inactive) | 72% (inactive) | 90.5% (inactive) | 7.33% (inactive) | 83.1 | 90.5 | -2.27% (inactive) | -1.33% (inactive) |
| CC(C)(C)C(=O)N=C1SC2CS(=O)(=O)CC2N1c1ccc2c(c1)OCO2 (stereo not given) | 88 | 110% (inactive) | 88% (inactive) | 104% (inactive) | 106% (inactive) | 10.5% (inactive) | 95.7 | 106 | 0.79% (inactive) | -7.82% (inactive) |
| CC(=O)N(C)C1(c2nnnn2CCOC(=O)Nc2ccc(Cl)cc2)CCCCC1 | 114 | 114% (inactive) | 114% (inactive) | 98.1% (inactive) | 104% (inactive) | 12.5% (inactive) | 91 | 104 | -1.45% (inactive) | -8.33% (inactive) |
| COc1ccc(C(=O)N(CCN2CCOCC2)CC(=O)NC2CCCC2)cc1OC | 83.5 | 106% (inactive) | 83.5% (inactive) | 111% (inactive) | 91.6% (inactive) | -0.805% (inactive) | 92.4 | 91.6 | -0.8% (inactive) | 8.36% (inactive) |
| C#CCNc1c(C)c(C)nc2ncnn12 | 104 | 97% (inactive) | 104% (inactive) | 126% (inactive) | 104% (inactive) | 18.7% (inactive) | 85.3 | 104 | -5.07% (inactive) | 11.5% (inactive) |
| O=C(CSCCSCC(=O)c1ccco1)c1ccco1 | 83.5 | 96% (inactive) | 83.5% (inactive) | 77.3% (inactive) | 101% (inactive) | 11.3% (inactive) | 90 | 101 | 0.13% (inactive) | 8.85% (inactive) |
| CCCC(=O)Nc1ccc2oc(-c3cccnc3)nc2c1 | 109 | 94% (inactive) | 109% (inactive) | 93.6% (inactive) | 88.5% (inactive) | -7.42% (inactive) | 96 | 88.5 | -4% (inactive) | 10% (inactive) |

| Compound | viability [1] [%] | Her2 level [2] | viability [3] | viability [4] | viability [5] | differential viability (reversal) ([6]; H69AR cells + 2 uM doxorubicin) | viability [6, 9] [%] | viability [6, 10] [%] | inhibition [7] | inhibition [8] |
| --- | --- | --- | --- | --- | --- | --- | --- | --- | --- | --- |
| C=CCn1c(N)c(C(=O)NCCC2=CCCCC2)sc1=S | 85.5 | 92.5% (inactive) | 85.5% (inactive) | 44.6% (inactive) | 83.2% (inactive) | 7.14% (inactive) | 76 | 83.2 | -6.49% (inactive) | -0.95% (inactive) |
| CCCC(NC(=O)c1ccccc1)c1nc2ccccc2n1Cc1ccc(C(=O)OC)o1 (stereo not given) | 98 | 105% (inactive) | 98% (inactive) | 85.4% (inactive) | 95% (inactive) | 4.1% (inactive) | 90.9 | 95 | -2.76% (inactive) | -9.17% (inactive) |
| O=S(=O)(Nc1ccc(Cc2ccncc2)cc1)N1CCCC1 | 88 | 94% (inactive) | 88% (inactive) | 104% (inactive) | 92.4% (inactive) | -6.24% (inactive) | 98.6 | 92.4 | -3.92% (inactive) | -1.97% (inactive) |
| COc1ccc(C)cc1NCc1cccc(OC)c1OC | 75.5 | 90.5% (inactive) | 75.5% (inactive) | 87.2% (inactive) | 102% (inactive) | -6.87% (inactive) | 109 | 102 | -5.41% (inactive) | -6.39% (inactive) |
| O=C(Cn1cnc2ccccc2c1=O)NCCC(=O)N1CCN(Cc2ccccc2)CC1 | 89 | 90% (inactive) | 89% (inactive) | 98.6% (inactive) | 89.8% (inactive) | 4.66% (inactive) | 85.2 | 89.8 | 0.52% (inactive) | 0.98% (inactive) |
| O=C(OCc1nnc(-c2ccccc2)o1)c1ccc(S(=O)(=O)NCc2ccco2)cc1 | 99.5 | 98% (inactive) | 99.5% (inactive) | 99.6% (inactive) | 53.6% (inactive) | -6.69% (inactive) | 60.3 | 53.6 | -4.87% (inactive) | -6.36% (inactive) |
| CCN(CC)c1ncc(C)c(=O)[nH]1 | 103 | 106% (inactive) | 103% (inactive) | 105% (inactive) | 88.8% (inactive) | -5.64% (inactive) | 94.5 | 88.8 | -3.47% (inactive) | 19% (inactive) |
| Cc1cccc(N2C(=O)CC(Sc3nc(C)c4c(n3)CCCC4)C2=O)c1 (stereo not given) | 80.5 | 128% (inactive) | 80.5% (inactive) | 102% (inactive) | 90.3% (inactive) | -0.055% (inactive) | 90.3 | 90.3 | -0.27% (inactive) | 27.5% (inactive) |
| CN(C(=O)c1ccno1)c1nnc(-c2cnccn2)s1 | 107 | 102% (inactive) | 107% (inactive) | 108% (inactive) | 103% (inactive) | 6.98% (inactive) | 95.9 | 103 | -6.22% (inactive) | 1.83% (inactive) |
| CC(C)CCNC(=O)C(c1cccs1)N(CC1CCCO1)C(=O)Cn1nnc2ccccc21 (stereo not given) | 116 | 112% (inactive) | 116% (inactive) | 96.2% (inactive) | 89.8% (inactive) | 4.32% (inactive) | 85.5 | 89.8 | -5.71% (inactive) | -6.33% (inactive) |
| CCCC(=O)Nc1ccccc1-c1nnn(CC(=O)Nc2ccc(OCC)cc2)n1 | 108 | 87% (inactive) | 108% (inactive) | 62% (inactive) | 89.1% (inactive) | -8.82% (inactive) | 97.9 | 89.1 | 1.82% (inactive) | -4.75% (inactive) |
| CC(=O)Nc1ccc(NS(=O)(=O)C(F)(F)F)cc1 | 82.5 | 97% (inactive) | 82.5% (inactive) | 93.9% (inactive) | 92.6% (inactive) | -3.72% (inactive) | 96.3 | 92.6 | -2.34% (inactive) | 1.48% (inactive) |
| CCc1ccc(C=NC23CN4CN(CN(C4)C2)C3)s1 | 108 | 114% (inactive) | 108% (inactive) | 95.2% (inactive) | 105% (inactive) | 9.64% (inactive) | 95.2 | 105 | 1.17% (inactive) | -3.61% (inactive) |
| O=C(O)CCC1(C(=O)O)OCCc2ccccc21 (stereo not given) | 112 | 83% (inactive) | 112% (inactive) | 107% (inactive) | 97.5% (inactive) | 7.12% (inactive) | 90.3 | 97.5 | -5.54% (inactive) | 2.86% (inactive) |
| COc1cccc(OC)c1C(=O)N1CCN(S(=O)(=O)c2ccc(C)cc2)CC1 | 103 | 108% (inactive) | 103% (inactive) | 87.2% (inactive) | 91.4% (inactive) | -5.23% (inactive) | 96.7 | 91.4 | -7.2% (inactive) | -3.28% (inactive) |
